Measured values reported in publication PMC10962275 (Pharmacological research, 2024).
≈ marks a conversion by molar mass, not a printed value. Read-outs that look alike come from different tables or passages of the source.

What was measured:
APE1 = APE1 (Homo sapiens, UniProt P27695); assay: Kinetic fluorescence based APE1 endonuclease; format: biochemical
Method in brief: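 Recombinant APE1 at 0.07–0.1 nM, tuned before each run for a linear signal, cleaves a double-stranded oligo with a 6-FAM-labelled strand carrying a tetrahydrofuran AP-site mimic and a DABCYL-quenched complement. Read 495/530 over a 5 min kinetic read at 37 °C. A known repair inhibitor serves as reference, also at 20 μM.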

HIF1α [1] = assay: HIF1α-driven luciferase reporter assay, Pa03C cells, 1% hypoxia; format: cell-based; conditions: Homo sapiens, 24 h, read-out: HIF1α Luciferase 24 hr EC50 ± SE (μM)
Method in brief: (§1)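 Pa03C and NF90–8 cells carrying a HIF1α-driven GFP-luciferase reporter, checked for induction by hypoxia. Seeded, then treated 24 h later with increasing test compound doses in 5% FBS medium for 24 h under 1% hypoxia. Luciferase measured by One-Glo, with parallel alamarBlue viability. Mean ± SEM, n > 2 biological repeats.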

HIF1α [2] = assay: HIF1α-driven luciferase reporter assay, NF90-8 cells, 1% hypoxia; format: cell-based; conditions: Homo sapiens, 24 h, read-out: HIF1α Luciferase 24 hr EC50±SE (μM)
Method in brief: as §1

[3] = Plasma stability, mouse plasma; format: in vitro ADME
Method in brief: (§2)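 Human or mouse plasma pre-warmed to 37 °C and added to dried test compound (1 μM) held on a 37 °C heat block. Stopped with cold acetonitrile at 0, 5, 10, 20, 40 and 60 min. Processed samples reconstituted in acetonitrile and analysed by HPLC.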

[4] = Phase 1 metabolic stability, mouse liver microsomes; format: in vitro ADME; conditions: pH 7.4
Method in brief: (§3)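 Test compound (1 μM) dried under nitrogen, then mixed with human or mouse liver S9 or microsomes (20 mg/mL stock) in phosphate buffer pH 7.4 with 5 mM MgCl2. Reaction started with NADPH (4 mM stock), shaken at 400 rpm. Sampled at 0, 5, 10, 20, 40 and 60 min and quenched with ice-cold acetonitrile; analysed by HPLC.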

Thermodynamic solubility = format: physicochemical; conditions: thermodynamic from solid; for solubility thermodynamic at 24 h: 37 °C; for solubility thermodynamic: phosphate buffer, pH 6.8, aqueous buffer
[5] = Phase 1 metabolic stability, human liver microsomes; format: in vitro ADME; conditions: pH 7.4
Method in brief: as §3

CAF19 cells = assay: 3D co-culture spheroid assay, CAFs; format: cell-based; conditions: Homo sapiens, Pa03C, read-out: 3D CAF19 EC50 (mM)
Method in brief: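 Pa03C (TdTomato-labelled) and CAF19 (EGFP-labelled) plated together at 1:4 in ultra-low-attachment plates to form spheroids. Treated on days 4, 8 and 12 with rising test compound levels in medium containing 5% serum and 3% growth-factor-reduced Matrigel. Fluorescence intensity read by high-content imaging on days 4, 8, 12 and 14. Mean ± SE, n > 3.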

[6] = Phase 1 metabolic stability, mouse liver S9; format: in vitro ADME; conditions: liver S9, pH 7.4
Method in brief: as §3

NFκB and HIF1α = assay: Ref-1-regulated transcription factor driven luciferase activity; format: cell-based, human; conditions: Pa03C and NF90–8 cells, 24 h
Pa03C cells [7] = assay: 3D co-culture spheroid assay, tumor cells; format: cell-based; conditions: Homo sapiens; for EC50: read-out: 3D tumor(Pa03C) EC50 (mM); for IC50: read-out: cell killing effect in the 3D spheroid assay
[8] = Chemical stability in enabling vehicle PKT; format: physicochemical
In vivo PK in mouse = conditions: plasma; for clearance: iv; for AUC(0-inf) / Cmax / half-life: po, 25 mg/kg
[9] = Phase 1 metabolic stability, human liver S9; format: in vitro ADME; conditions: liver S9, pH 7.4
Method in brief: as §3

NFκB [10] = assay: NFκB-driven luciferase reporter assay, Pa03C cells; format: cell-based; conditions: Homo sapiens, 24 h, read-out: NFκB Luciferase 24 hr EC50 ± SE (μM)
Method in brief: as §1, with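 “an NFκB-driven” for “a HIF1α-driven”, “TNF-α.” for “hypoxia.”, “h.” for “h under 1% hypoxia.”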

[11] = Plasma stability, human plasma; format: in vitro ADME
Method in brief: as §2

[12] = CaCO2 bidirectional permeability; format: in vitro ADME; conditions: human, Caco-2
NFκB [13] = assay: NFκB luciferase reporter assay; format: cell-based, human; conditions: for IC50: Homo sapiens, Pa03C, read-out: NFκB (IC50 mM)
Method in brief: as §1, with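 “an NFκB-driven” for “a HIF1α-driven”, “TNF-α.” for “hypoxia.”, “h.” for “h under 1% hypoxia.”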

Ref-1 = Ref-1 (Homo sapiens, UniProt P27695); assay: Redox EMSA; format: biochemical
NFκB [14] = assay: NFκB-driven luciferase reporter assay, NF90-8 cells; format: cell-based; conditions: Homo sapiens, 24 h, read-out: NFκB Luciferase 24 hr EC50±SE (μM)
Method in brief: as §1, with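 “an NFκB-driven” for “a HIF1α-driven”, “TNF-α.” for “hypoxia.”, “h.” for “h under 1% hypoxia.”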

Ref-1 (39–318/C138A) [15] = target: T1, Ref-1 (39–318/C138A) (Homo sapiens, UniProt P27695, C138A); assay: WaterLOGSY NMR; format: binding; conditions: 20 μM Ref-1, 200 μM compound
Method in brief: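 WaterLOGSY spectra acquired with 1.5 s mixing time, 128 scans, 10 ppm sweep width, 1.58 s acquisition time and 5 s relaxation delay. Data multiplied by an exponential function with 1 Hz line broadening before Fourier transformation.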

Ref-1 (39–318/C138A) [16] = target: T1, Ref-1 (39–318/C138A); conditions: ref [25]; cited from earlier work
progressing solid tumors = conditions: phase I clinical trial, ref [34]–[36]; cited from earlier work
NF90–8 cells = assay: Mitochondrial plate-based assay; format: cell-based, human; conditions: APX2051 at 10 μM, APX3330 at 50 μM
Method in brief: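 Biolog S-1 Mitoplates activated with Assay Mix for at least 60 min at 37 °C. NF90–8 cells treated 24 h, then collected, counted, resuspended in kit buffer and plated at 5 × 10^4 cells/well. Read kinetically at 590 nm every 5 min for 4 h at 37 °C. Mean ± SEM, n = 2; 2-way ANOVA.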

[17] = preclinical models; cited from earlier work
[18] = Phase 2 metabolic stability, human liver S9; format: in vitro ADME
Method in brief: (§4)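 Test compound (1 μM) dried under nitrogen, then incubated with human or mouse liver S9 in UGT reaction mix, shaken at 400 rpm. Stopped with ice-cold acetonitrile at 0, 5, 10, 20, 40 and 60 min. Temazepam internal standard added, then centrifuged; supernatant dried and reconstituted in acetonitrile for HPLC.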

[19] = Phase 2 metabolic stability, mouse liver S9; format: in vitro ADME
Method in brief: as §4

NF90–8 and Pa03C cells = assay: Cell viability; format: cell-based, human; conditions: alamar blue, 24 h
Pa03C cells [20] = assay: NADP/NADPH assay; format: cell-based, human; conditions: 6 h
[21] = FaSSGF, fassgf or other biorelevant

APE1, sequence (P27695 whole entry): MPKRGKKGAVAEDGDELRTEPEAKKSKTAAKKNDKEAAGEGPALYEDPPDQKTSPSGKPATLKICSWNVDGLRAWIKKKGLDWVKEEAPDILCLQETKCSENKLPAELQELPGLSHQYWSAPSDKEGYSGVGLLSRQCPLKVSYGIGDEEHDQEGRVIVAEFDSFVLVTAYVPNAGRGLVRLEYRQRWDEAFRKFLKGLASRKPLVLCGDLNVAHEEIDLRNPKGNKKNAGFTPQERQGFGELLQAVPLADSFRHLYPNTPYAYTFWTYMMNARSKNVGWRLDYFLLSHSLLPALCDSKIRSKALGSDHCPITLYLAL
T1 sequence (P27695 39-318 C138A): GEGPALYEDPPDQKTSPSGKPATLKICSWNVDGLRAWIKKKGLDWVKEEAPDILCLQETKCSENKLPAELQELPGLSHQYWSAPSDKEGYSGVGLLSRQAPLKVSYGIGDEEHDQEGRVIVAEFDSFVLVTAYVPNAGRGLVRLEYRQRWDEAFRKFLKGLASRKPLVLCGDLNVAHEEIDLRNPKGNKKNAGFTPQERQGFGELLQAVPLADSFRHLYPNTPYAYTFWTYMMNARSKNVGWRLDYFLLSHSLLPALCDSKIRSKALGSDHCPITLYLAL
Ref-1, sequence (P27695 whole entry): as the sequence (P27695 whole entry) above

EC50 (HIF1α [1]) [µM]	EC50 (HIF1α [2]) [µM]	half-life at 1 µM [3] [h]	CLint scaled at 1 µM [4] [mL/min/kg]	solubility thermodynamic at 24 h (Thermodynamic solubility; [21]) [µg/mL]	solubility thermodynamic at 24 h (Thermodynamic solubility; FaSSIF) [µg/mL]	solubility thermodynamic at 24 h (Thermodynamic solubility; FeSSIF) [µg/mL]	solubility thermodynamic (Thermodynamic solubility) [µg/mL]	CLint scaled at 1 µM [5] [mL/min/kg]	EC50 (CAF19 cells) [mM]	CLint scaled at 1 µM [6] [mL/min/kg]	EC50 (Pa03C cells [7]) [mM]	clearance (In vivo PK in mouse) [mL/min]	AUC(0-inf) (In vivo PK in mouse) [ng·h/mL]	Cmax (In vivo PK in mouse) [ng/mL]	half-life (In vivo PK in mouse) [h]	DNA Repair (APE1)	CLint scaled at 1 µM [9] [mL/min/kg]	half-life at 1 µM [11] [h]	Papp A→B [12] [×10⁻⁶ cm/s]	SMILES	other results
–	–	–	–	–	–	–	–	–	–	–	–	–	–	–	–	–	–	–	–	CC(=O)Nc1sc2c(c1-c1nc3ccccc3s1)CCN(C(C)C)C2 [ARi3, reference compound]	decrease of Ref-1 endonuclease activity (APE1; 20 μM, positive control): 63%
14.5 ± 1.06	14.3 ± 0.25	0.567	19.3	95 (≈ 267 µM)	198 (≈ 557 µM)	558 (≈ 1570 µM)	94 (≈ 264 µM)	4.3	0.0078	7.9	0.0046	0.683	113	27	1.8	Neg.	2.9	2.72	33.7	CCC/C(=C\C1=C(OC)C(=O)c2ccccc2C1=O)C(=O)N(CC)CC [APX2009, (E)‐N,N‐diethyl‐2‐[(3‐methoxy‐1,4‐dioxo‐1,4‐dihydronaphthalen‐2-yl)methylidene]pentanamide]	reduction in both NFκB and HIF1α activity: fold lower doses compared to APX3330 (NFκB and HIF1α): 2 – 11 fold; IC50 (Pa03C cells [7]): 4.3 µM; chemical stability in PKT vehicle, stressed ([8]; 60 °C for 4 h): formation of significant amount of the hydroquinone (HQ) of APX2053; chemical stability in PKT vehicle ([8]; room temperature after four days): acceptable stability; EC50 (NFκB [10]): 18.8 ± 1.35 µM; efflux ratio [12]: 0.75; IC50 (NFκB [13]): 0.0051 mM; IC50 (Ref-1): < 1 µM; EC50 (NFκB [14]): 5.1 ± 0.3 µM; peaks in waterLOGSY difference spectra (Ref-1 (39–318/C138A) [15]): consistent with interactions with Ref-1
60.2 ± 4.13	55.1 ± 0.44	1.57	67.4	1 (≈ 2.64 µM)	671 (≈ 1770 µM)	448 (≈ 1180 µM)	496 (≈ 1310 µM)	31.8	> 0.02	14.2	> 0.02	0.00833	77900	8820	3.8	Neg.	4.4	8.48	5.2	CCCCCCCCC/C(=C\C1=C(C)C(=O)C(OC)=C(OC)C1=O)C(=O)O [APX3330, reference compound]	peaks in waterLOGSY difference spectra (Ref-1 (39–318/C138A) [16]): consistent with interactions with Ref-1; response rate (progressing solid tumors): 32%; inhibition of mitochondrial function (NF90–8 cells): minimal effects; potency in cell-based proliferation assays [17]: 50 to 75 µM; EC50 (NFκB [10]): 54.5 ± 1.97 µM; CLint scaled at 1 µM [18]: 5.6 mL/min/kg; CLint scaled at 1 µM [19]: 21.6 mL/min/kg; IC50 (NFκB [13]): 0.0393 mM; EC50 (NFκB [14]): 33.7 ± 2.81 µM
–	–	2.2	19	760 (≈ 2230 µM)	1010 (≈ 2960 µM)	1200 (≈ 3510 µM)	–	2.3	0.0143	34.6	0.0161	0.0217	25400	5700	2.1	Slight. Inhib.	1.9	0.417	39.7	CCC/C(=C\C1=C(O)C(=O)c2ccccc2C1=O)C(=O)N(CC)CC [APX2053, (E)-N,N-diethyl-2-((3-hydroxy-1,4-dioxo-1,4-dihydronaphthalen-2-yl)methylene)pentanamide]	IC50 (Pa03C cells [7]): 16 µM; cell viability of reporter cells (NF90–8 and Pa03C cells): do not decrease the NFκB activity or affect cell viability; NADPH levels (ratio of NADPH/NADPt) (Pa03C cells [20]): does not show reduced NADPH levels; efflux ratio [12]: 1; NFκB activity (NFκB [13]; NF90–8 and Pa03C, any of the doses tested): do not decrease; blocking Ref-1 activated TF activity (for NFκB) (NFκB [13]; tested up to 40 μM): ineffective; peaks in waterLOGSY difference spectra (Ref-1 (39–318/C138A) [15]): consistent with interactions with Ref-1
